ChEMBL document CHEMBL4406859, “Antitumor and antiviral activities of 4-substituted 1,2,3-triazolyl-2,3-dibenzyl-L-ascorbic acid derivatives” (Eur J Med Chem, 2019)
pEC50, pIC50: −log10 of the molar value. Activity calls are given as the source filed them. The rule behind the calls is not given here.

How the values were obtained:
[1] = Cytotoxicity against human HELF cells assessed as minimum cytotoxic concentration by observing alteration in cell morphology incubated for 3 days by microscopic analysis; format: cell-based; conditions: for MCC at 72 h: HELF cells; for MCC: 72 h
Procedure, shortened: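 Read-out is the minimum cytotoxic concentration (MCC): the lowest compound concentration giving a microscopically detectable change in cell morphology. Measured on confluent human embryonic lung (HEL) fibroblast cultures exposed to a range of compound concentrations.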

[2] = Cytotoxicity against human HELF cells assessed as reduction in cell viability incubated for 3 days by coulter counter method; format: cell-based; conditions: 72 h
Procedure, shortened: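 HEL cells seeded at 5 x 10^3/well and allowed to proliferate 24 h, then exposed to graded compound concentrations for 3 days at 37 °C. Cell number counted with a Coulter counter.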

Cytomegalovirus [3] = assay: Antiviral activity against Cytomegalovirus Davis infected in human HELF cells assessed as reduction in virus-induced cytopathogenicity incubated for 7 days by Giemsa staining based microscopic analysis; format: functional, organism-based; conditions: Human betaherpesvirus 5, Davis, 168 h
Procedure, shortened: (§1)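 Confluent HEL fibroblasts infected with CMV (Davis or AD-169) at 100 PFU/well for 2 h. Residual virus removed, then medium with graded compound concentrations added (duplicate). Incubated 7 days at 37 °C. Cytopathogenicity scored microscopically after ethanol fixation and Giemsa staining. EC50 read from plots of % cytopathogenicity versus concentration.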

Cytomegalovirus [4] = assay: Antiviral activity against Cytomegalovirus AD169 infected in human HELF cells assessed as reduction in virus-induced cytopathogenicity incubated for 7 days by Giemsa staining based microscopic analysis; format: functional, organism-based; conditions: Human betaherpesvirus 5, AD169, HELF, 168 h; procedure, shortened: as §1
Human alphaherpesvirus 2 = assay: Antiviral activity against Herpes simplex virus 2 G infected in human HELF cells assessed as reduction in virus-induced cytopathogenicity incubated for 7 days by microscopic analysis; format: functional, organism-based; conditions: for pEC50: Human alphaherpesvirus 2, G, 168 h
A549 = assay: Antiproliferative activity against human A549 cells assessed as reduction in cell viability incubated for 72 hrs by MTT assay; format: functional, cell-based; conditions: A549, 72 h
Procedure, shortened: (§2)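 Cells (ATCC) grown in DMEM with 10 FBS, penicillin/streptomycin, 2 mM glutamine, 37 °C, 5 CO2. 5000 cells/well seeded; after 24 h, freshly prepared dilutions at five concentrations (0.01–100 μM) added for 72 h. MTT read-out; absorbance converted to percentage growth by NIH formulas. Two experiments in quadruplicate; IC50 by linear regression.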

Influenza A virus [5] = assay: Antiviral activity against Influenza A virus (A/Ned/378/05(H1N1)) infected in dog MDCK cells assessed as reduction in virus-induced cytopathogenicity incubated for 7 days by microscopic analysis; format: functional, organism-based
Human alphaherpesvirus 3 [6] = assay: Antiviral activity against thymidine kinase deficient Varicella zoster virus infected in human HELF cells assessed as reduction in virus-induced cytopathogenicity incubated for 7 days by Giemsa staining based microscopic analysis; format: functional, organism-based; conditions: Human alphaherpesvirus 3, HELF, 168 h
Sindbis virus = assay: Antiviral activity against Sindbis virus infected in vero cells assessed as reduction in virus-induced cytopathogenicity incubated for 7 days by microscopic analysis; format: functional, organism-based
Human alphaherpesvirus 1 [7] = assay: Antiviral activity against Herpes simplex virus 1 TK-KOS-ACV infected in human HELF cells assessed as reduction in virus-induced cytopathogenicity incubated for 7 days by microscopic analysis; format: functional, organism-based; conditions: for pEC50: Human alphaherpesvirus 1, TK-KOS-ACV, 168 h
SW-620 = assay: Antiproliferative activity against human SW620 cells assessed as reduction in cell viability incubated for 72 hrs by MTT assay; format: functional, cell-based; conditions: SW-620, 72 h; procedure, shortened: as §2
Human adenovirus 2 = assay: Antiviral activity against Human adenovirus 2 infected in human HELF cells assessed as reduction in virus-induced cytopathogenicity incubated for 7 days by microscopic analysis; format: functional, organism-based; conditions: for pEC50: Human mastadenovirus C, 168 h
HepG2 = assay: Antiproliferative activity against human HepG2 cells assessed as reduction in cell viability incubated for 72 hrs by MTT assay; format: functional, cell-based; conditions: HepG2, 72 h; procedure, shortened: as §2
Influenza B virus [8] = assay: Antiviral activity against Influenza B virus (B/Ned/537/05) infected in dog MDCK cells assessed as reduction in virus-induced cytopathogenicity incubated for 7 days by MTS assay; format: functional, organism-based
HFF = assay: Cytotoxicity against human HFF cells assessed as reduction in cell viability incubated for 72 hrs by MTT assay; format: cell-based; procedure, shortened: as §2
HeLa = assay: Antiproliferative activity against human HeLa cells assessed as reduction in cell viability incubated for 72 hrs by MTT assay; format: functional, cell-based; procedure, shortened: as §2
Influenza B virus [9] = assay: Antiviral activity against Influenza B virus (B/Ned/537/05) infected in dog MDCK cells assessed as reduction in virus-induced cytopathogenicity incubated for 7 days by microscopic analysis; format: functional, organism-based
CFPAC-1 = assay: Antiproliferative activity against human CFPAC-1 cells assessed as reduction in cell viability incubated for 72 hrs by MTT assay; format: functional, cell-based; conditions: Homo sapiens, CFPAC-1, 72 h; read-out: IC50; procedure, shortened: as §2
Human alphaherpesvirus 3 [10] = assay: Antiviral activity against thymidine kinase positive Varicella zoster virus infected in human HELF cells assessed as reduction in virus-induced cytopathogenicity incubated for 7 days by Giemsa staining based microscopic analysis; format: functional, organism-based; conditions: Human alphaherpesvirus 3, HELF, 168 h
Influenza A virus H3N2 [11] = assay: Antiviral activity against Influenza A virus (A/HK/7/87(H3N2)) infected in dog MDCK cells assessed as reduction in virus-induced cytopathogenicity incubated for 7 days by microscopic analysis; format: functional, organism-based; conditions: A/Hong Kong/7/1987(H3N2)
Influenza A virus H3N2 [12] = assay: Antiviral activity against Influenza A virus (A/HK/7/87(H3N2)) infected in dog MDCK cells assessed as reduction in virus-induced cytopathogenicity incubated for 7 days by MTS assay; format: functional, organism-based; conditions: A/Hong Kong/7/1987(H3N2)
Human coronavirus 229E = assay: Antiviral activity against Human coronavirus 229E infected in human HELF cells assessed as reduction in virus-induced cytopathogenicity incubated for 7 days by microscopic analysis; format: functional, organism-based
HCT-116 = assay: Antiproliferative activity against human HCT116cells assessed as reduction in cell viability incubated for 72 hrs by MTT assay; format: functional, cell-based; conditions: HCT-116, 72 h; procedure, shortened: as §2
Reovirus sp. = assay: Antiviral activity against Reovirus infected in vero cells assessed as reduction in virus-induced cytopathogenicity incubated for 7 days by microscopic analysis; format: functional, organism-based
Coxsackievirus B4 = assay: Antiviral activity against Human coxsackievirus B4 infected in vero cells assessed as reduction in virus-induced cytopathogenicity incubated for 7 days by microscopic analysis; format: functional, organism-based
Human alphaherpesvirus 1 [13] = assay: Antiviral activity against Herpes simplex virus 1 KOS infected in human HELF cells assessed as reduction in virus-induced cytopathogenicity incubated for 7 days by microscopic analysis; format: functional, organism-based; conditions: for Activity: strain KOS
MCF7 = assay: Antiproliferative activity against human MCF7 cells assessed as reduction in cell viability incubated for 72 hrs by MTT assay; format: functional, cell-based; conditions: MCF7, 72 h; procedure, shortened: as §2
Influenza A virus [14] = assay: Antiviral activity against Influenza A virus (A/Ned/378/05(H1N1)) infected in dog MDCK cells assessed as reduction in virus-induced cytopathogenicity incubated for 7 days by MTS assay; format: functional, organism-based

Compound	MCC at 72 h [1]	pEC50 (Cytomegalovirus [3])	pEC50 (Cytomegalovirus [4])	pEC50 (Human alphaherpesvirus 2)	pIC50 (A549)	Activity (Influenza A virus [5])	pEC50 (Human alphaherpesvirus 3 [6])	Activity (Sindbis virus)	Activity (Human alphaherpesvirus 1 [7])	pIC50 (SW-620)	Activity (Human adenovirus 2)	pIC50 (HepG2)	Activity (Influenza B virus [8])	pIC50 (HFF)	pIC50 (HeLa)	Activity (Influenza B virus [9])	pIC50 (CFPAC-1)	pEC50 (Human alphaherpesvirus 3 [10])	pIC50 (HCT-116)	pIC50 (MCF7)	other results
Nc1nc(O)c2ncn(COC(CO)CO)c2n1 [GANCICLOVIR]	> 350 µM	5.64	5.50	6.52																	CC50 [2]: > 350 µM
O=C1O[C@H]([C@@H](O)Cn2cc(C3CC3)nn2)C(OCc2ccccc2)=C1OCc1ccccc1	100 µM	< 4.70	4.35		4.36	inactive	< 4.00	inactive	inactive	4.27	inactive	4.42	inactive	4.61	4.58	inactive	4.32	< 4.00	4.52	4.59	Activity (Influenza A virus H3N2 [11]): inactive; Activity (Influenza A virus H3N2 [12]): inactive; Activity (Human alphaherpesvirus 2): inactive; Activity (Human coronavirus 229E): inactive; Activity (Reovirus sp.): inactive; Activity (Coxsackievirus B4): inactive; Activity (Human alphaherpesvirus 1 [13]): inactive; Activity (Influenza A virus [14]): inactive
CC(C)(C)c1cn(C[C@H](O)[C@H]2OC(=O)C(OCc3ccccc3)=C2OCc2ccccc2)nn1	100 µM	< 4.70	4.35		4.47	inactive	< 4.70	inactive	inactive	4.45	inactive	4.53	inactive	4.88	4.74	inactive	4.26	4.31	4.55	6.14	Activity (Influenza A virus H3N2 [11]): inactive; Activity (Influenza A virus H3N2 [12]): inactive; Activity (Human alphaherpesvirus 2): inactive; Activity (Human coronavirus 229E): inactive; Activity (Reovirus sp.): inactive; Activity (Coxsackievirus B4): inactive; Activity (Human alphaherpesvirus 1 [13]): inactive; Activity (Influenza A virus [14]): inactive
CCCCc1cn(C[C@H](O)[C@H]2OC(=O)C(OCc3ccccc3)=C2OCc2ccccc2)nn1	20 µM	< 5.40	< 4.70		4.54	inactive	< 4.70	inactive	inactive	4.32	inactive	4.48	inactive	4.58	4.74	inactive	4.14	5.14	4.98	5.10	Activity (Influenza A virus H3N2 [11]): inactive; Activity (Influenza A virus H3N2 [12]): inactive; Activity (Human alphaherpesvirus 2): inactive; Activity (Human coronavirus 229E): inactive; Activity (Reovirus sp.): inactive; Activity (Coxsackievirus B4): inactive; Activity (Human alphaherpesvirus 1 [13]): inactive; Activity (Influenza A virus [14]): inactive
O=C1O/C(=C\Cn2cc(CCO)nn2)C(OCc2ccccc2)=C1OCc1ccccc1	> 100 µM	< 4.00	< 4.00		< 4.00	inactive	4.11	inactive	inactive	4.38	inactive	4.41	inactive	4.59	4.55	inactive	4.36	< 4.00	4.55	4.43	Activity (Influenza A virus H3N2 [11]): inactive; Activity (Influenza A virus H3N2 [12]): inactive; Activity (Human alphaherpesvirus 2): inactive; Activity (Human coronavirus 229E): inactive; Activity (Reovirus sp.): inactive; Activity (Coxsackievirus B4): inactive; Activity (Human alphaherpesvirus 1 [13]): inactive; Activity (Influenza A virus [14]): inactive
Nc1ccn(C[C@@H](CO)OCP(=O)(O)O)c(=O)n1 [CIDOFOVIR]		6.19	6.37	5.28																	pEC50 (Human alphaherpesvirus 1 [7]): 5.35; MCC [1]: 250 to 300 µM; CC50 [2]: 214 µM
Nc1nc2c(ncn2COCCO)c(=O)[nH]1 [ACYCLOVIR]				5.70																	pEC50 (Human alphaherpesvirus 1 [7]): 4.77; MCC [1]: 250 to 440 µM; CC50 [2]: > 440 µM; pEC50 (Human adenovirus 2): 5.24
CCCCc1cn(C/C=C2\OC(=O)C(OCc3ccccc3)=C2OCc2ccccc2)nn1	100 µM			5.02	< 4.00							4.11		4.31	4.17		4.14		4.21	4.24	pEC50 (Human alphaherpesvirus 1 [7]): < 4.00; pEC50 (Human adenovirus 2): 4.70; pEC50 (Human coronavirus 229E; 168 h): 5.07; pEC50 (Human alphaherpesvirus 1 [13]; Human alphaherpesvirus 1, strain KOS, 168 h): < 4.00
